Assay results: ChEMBL document CHEMBL2417474, “Synthesis, antiproliferative and anti-inflammatory activities of some novel 6-aryl-2-(p-(methanesulfonyl)phenyl)-4,5-dihydropyridazi-3(2H)-ones” (Eur J Med Chem, 2013)

What was measured:
Format in all cases: functional
M14 = assay: Growth inhibition of human M14 cells after 48 hrs by sulforhodamine B assay; conditions: M14, 48 h
Procedure, shortened: (§1)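 NCI 60-cell-line panel grown in RPMI-type medium with 5% fetal calf serum and 2 mM L-glutamine. Cells preincubated 24 h, then exposed continuously for 48 h to compound in DMSO at 10^-4 to 10^-8 M (five 10-fold levels). Growth read by SRB protein stain. GI50 is the concentration giving a 50% reduction in net protein increase relative to control cells.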

T47D = assay: Growth inhibition of human T47D cells assessed as cell growth at 10 uM after 48 hrs by sulforhodamine B assay; conditions: read-out: Activity
Procedure, shortened: (§2)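 Single-dose NCI screen. Tumor lines were cultured in medium with 5% fetal calf serum and 2 mM L-glutamine, preincubated 24 h, then given compound in DMSO. After 48 h continuous exposure, cell growth was estimated by sulforhodamine B protein assay.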

[1] = Growth inhibition of human NCI-ADR-RES cells assessed as cell growth at 10 uM after 48 hrs by sulforhodamine B assay; conditions: read-out: Activity
SK-MEL-2 [2] = assay: Growth inhibition of human SK-MEL-2 cells assessed as cell growth at 10 uM after 48 hrs by sulforhodamine B assay; conditions: SK-MEL-2, 48 h, read-out: Activity
HL-60(TB) = assay: Growth inhibition of human HL-60(TB) cells after 48 hrs by sulforhodamine B assay; conditions: HL-60, 48 h
Procedure, shortened: (§3)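 Part of the NCI 60-cell-line panel. Cells were grown in 1640 medium with 5% fetal calf serum and 2 mM L-glutamine, then preincubated 24 h before compound was added. Compounds in DMSO were tested at five concentrations (100, 10, 1, 0.1, 0.01 µM) with 48 h continuous exposure. Read-out was SRB protein staining; GI50 is the concentration halving the net protein increase versus control.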

Malme-3M = assay: Growth inhibition of human MALME-3M cells after 48 hrs by sulforhodamine B assay; procedure, shortened: as §1
ACHN = assay: Growth inhibition of human ACHN cells assessed as cell growth at 10 uM after 48 hrs by sulforhodamine B assay; conditions: read-out: Activity
[3] = Growth inhibition of human HCC2998 cells after 48 hrs by sulforhodamine B assay; conditions: HCC 2998, 48 h; procedure, shortened: as §1
K562 = assay: Growth inhibition of human K562 cells assessed as cell growth at 10 uM after 48 hrs by sulforhodamine B assay; conditions: K562, 48 h, read-out: Activity
SF-539 [4] = assay: Growth inhibition of human SF539 cells after 48 hrs by sulforhodamine B assay; conditions: SF-539, 48 h
Procedure, shortened: (§4)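 NCI 60-cell-line panel. Cells were grown in medium with 5% fetal calf serum and 2 mM L-glutamine, then preincubated 24 h in plates. Compounds were added from DMSO at five 10-fold concentrations from 100 to 0.01 µM and left on cells continuously for 48 h. Cell growth was read by sulforhodamine B protein stain. GI50 is the concentration that halves net protein increase relative to control cells.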

SK-MEL-2 [5] = assay: Growth inhibition of human SK-MEL-2 cells after 48 hrs by sulforhodamine B assay; conditions: SK-MEL-2, 48 h; procedure, shortened: as §4
HT-29 [6] = assay: Growth inhibition of human HT-29 cells after 48 hrs by sulforhodamine B assay; conditions: HT-29, 48 h; procedure, shortened: as §1
SN12C = assay: Growth inhibition of human SN12C cells after 48 hrs by sulforhodamine B assay; procedure, shortened: as §3
SF-539 [7] = assay: Growth inhibition of human SF539 cells assessed as cell growth at 10 uM after 48 hrs by sulforhodamine B assay; conditions: SF-539, 48 h, read-out: Activity
BT-549 = assay: Growth inhibition of human BT549 cells after 48 hrs by sulforhodamine B assay; conditions: BT-549, 48 h; procedure, shortened: as §1
UO-31 = assay: Growth inhibition of human UO31 cells assessed as cell growth at 10 uM after 48 hrs by sulforhodamine B assay; conditions: UO-31, 48 h, read-out: Activity; procedure, shortened: as §2
TK-10 [8] = assay: Growth inhibition of human TK10 cells assessed as cell growth at 10 uM after 48 hrs by sulforhodamine B assay; conditions: TK-10, 48 h, read-out: Activity; procedure, shortened: as §2
MDA-MB-468 = assay: Growth inhibition of human MDA-MB-468 cells after 48 hrs by sulforhodamine B assay; conditions: MDA-MB-468, 48 h; procedure, shortened: as §4
MDA-MB-435 = assay: Growth inhibition of human MDA-MB-435 cells assessed as cell growth at 10 uM after 48 hrs by sulforhodamine B assay; conditions: MDA-MB-435, 48 h, read-out: Activity
[9] = Growth inhibition of human HCC2998 cells assessed as cell growth at 10 uM after 48 hrs by sulforhodamine B assay; conditions: HCC 2998, 48 h, read-out: Activity
SNB-75 [10] = assay: Growth inhibition of human SNB75 cells assessed as cell growth at 10 uM after 48 hrs by sulforhodamine B assay; conditions: SNB-75, 48 h, read-out: Activity
SK-OV-3 = assay: Growth inhibition of human SKOV3 cells after 48 hrs by sulforhodamine B assay; conditions: SK-OV-3, 48 h; procedure, shortened: as §4
SNB-75 [11] = assay: Growth inhibition of human SNB75 cells after 48 hrs by sulforhodamine B assay; conditions: SNB-75, 48 h; procedure, shortened: as §4
SF-295 = assay: Growth inhibition of human SF295 cells after 48 hrs by sulforhodamine B assay; conditions: SF-295, 48 h; procedure, shortened: as §4
TK-10 [12] = assay: Growth inhibition of human TK10 cells after 48 hrs by sulforhodamine B assay; conditions: TK-10, 48 h
Procedure, shortened: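 NCI 60-line panel. Cells were grown in medium with 5% fetal calf serum and 2 mM L-glutamine and preincubated 24 h in plates. Compound in DMSO was added at 10^-4 to 10^-8 M (five 10-fold levels), with continuous exposure for 48 h. Growth was read by SRB protein staining. GI50 is the concentration giving 50% reduction in net protein increase versus control cells.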

DU-145 = assay: Growth inhibition of human DU145 cells assessed as cell growth at 10 uM after 48 hrs by sulforhodamine B assay; conditions: DU-145, 48 h, read-out: Activity
HT-29 [13] = assay: Growth inhibition of human HT-29 cells assessed as cell growth at 10 uM after 48 hrs by sulforhodamine B assay; conditions: HT-29, 48 h, read-out: Activity
IGROV-1 = assay: Growth inhibition of human IGROV1 cells assessed as cell growth at 10 uM after 48 hrs by sulforhodamine B assay; conditions: IGROV-1, 48 h, read-out: Activity
[14] = read-out: LC50 (the source's name)

CCc1ccc(C2=NN(c3ccc(S(C)(=O)=O)cc3)C(=O)CC2)cc1
GI50 (M14): 0.63 µM
TGI (M14): > 100 µM
CC50 (M14; [14]): > 100 µM
growth at 10 µM (T47D): 41.4%
growth at 10 µM [1]: 6.7%
growth at 10 µM (SK-MEL-2 [2]): 36.9%
GI50 (HL-60(TB)): 1.2 µM
TGI (HL-60(TB)): 6.35 µM
CC50 (HL-60(TB); [14]): > 100 µM
GI50 (Malme-3M): 6.8 µM
TGI (Malme-3M): > 67.6 µM
CC50 (Malme-3M; [14]): > 100 µM
growth at 10 µM (ACHN): 46%
GI50 [3]: 5.27 µM
TGI [3]: 53.4 µM
CC50 [3, 14]: > 100 µM
growth at 10 µM (K562): 10.4%
GI50 (SF-539 [4]): 2.35 µM
TGI (SF-539 [4]): 18.9 µM
CC50 (SF-539 [4]; [14]): > 100 µM
GI50 (SK-MEL-2 [5]): 0.9 µM
LC50 (SK-MEL-2 [5]): > 100 µM
TGI (SK-MEL-2 [5]): > 100 µM
GI50 (HT-29 [6]): 0.41 µM
LC50 (50% lethal concentration) (HT-29 [6]): > 100 µM
TGI (HT-29 [6]): 12.1 µM
GI50 (SN12C): 4.81 µM
LC50 (SN12C): > 100 µM
TGI (SN12C): > 100 µM
growth at 10 µM (SF-539 [7]): 15.1%
GI50 (BT-549): 0.96 µM
TGI (BT-549): 35.6 µM
CC50 (BT-549; [14]): > 100 µM
growth at 10 µM (UO-31): 33.3%
growth at 10 µM (TK-10 [8]): 71.1%
GI50 (MDA-MB-468): 3.75 µM
LC50 (concentration killing 50% of cells) (MDA-MB-468): > 100 µM
TGI (MDA-MB-468): 31.2 µM
growth at 10 µM (MDA-MB-435): -24.3%
growth at 10 µM [9]: 46.6%
growth at 10 µM (SNB-75 [10]): 16.7%
GI50 (SK-OV-3): 2.44 µM
LC50 (SK-OV-3): > 100 µM
TGI (SK-OV-3): 19.6 µM
GI50 (SNB-75 [11]): 1.32 µM
TGI (SNB-75 [11]): > 7.89 µM
CC50 (SNB-75 [11]; [14]): > 100 µM
GI50 (SF-295): 0.93 µM
LC50 (concentration killing 50% of cells present at start) (SF-295): > 100 µM
TGI (SF-295): 8.73 µM
GI50 (TK-10 [12]): 8.31 µM
TGI (TK-10 [12]): > 100 µM
CC50 (TK-10 [12]; [14]): > 100 µM
growth at 10 µM (DU-145): 21.4%
growth at 10 µM (HT-29 [13]): 11.5%
growth at 10 µM (IGROV-1): 37.4%

O=c1[nH]cc(F)c(=O)[nH]1 [FLUOROURACIL]
GI50 (M14): 0.98 µM
GI50 (HL-60(TB)): 2.3 µM
GI50 (Malme-3M): 0.05 µM
GI50 [3]: 0.05 µM
GI50 (SF-539 [4]): 0.06 µM
GI50 (SK-MEL-2 [5]): 56.7 µM
GI50 (HT-29 [6]): 0.17 µM
GI50 (SN12C): 0.49 µM
GI50 (BT-549): 10.6 µM
GI50 (SK-OV-3): 21.8 µM
GI50 (SNB-75 [11]): 78.7 µM
GI50 (SF-295): 0.22 µM
GI50 (TK-10 [12]): 1.12 µM
